Assay results as given in paper PMC12034843 (Drug Design, Development and Therapy, 2025).
Ends that are not written are not given here.

Columns and labels:
MIN-6 cells = test: Insulin secretion of MIN-6 cells; format: cell-based; conditions: 100 nmol/L, 1 h, 8.3 mmol/L GLC and 0.8 mmol/L palmitic acid, MF density 1 T for /MF groups, n = 6
[1] = In vitro release from exosome-SPION; format: physicochemical; conditions: PBS, 37 °C, fitted with OriginPro 2021
In short: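 Test peptide loaded in SPION-decorated exosomes was placed in a dialysis bag (MWCO 80 kD) and incubated at 37 °C in PBS. Samples were withdrawn at selected intervals and peptide was quantified by reverse-phase HPLC on a C18 column. Percent release was calculated as (concentration in PBS × PBS volume) / (concentration in mother liquor × mother liquor volume) × 100%.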

[2] = Pharmacokinetic study after tail vein injection; format: in vivo; conditions: Kunming mice, 5 mg/kg, HPLC, n = 6
In short: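 Kunming mice ([…], 18–22 g) were randomised into groups of six and given 5 mg/kg by tail-vein injection, either as free peptide or as the peptide-equivalent dose in exosome-SPION form. At intervals, 20 μL of tail-vein blood was taken with heparinised micropipettes and mixed into 1 mL PBS. Samples were centrifuged at 10,000 rpm for 10 min, and peptide in the supernatant was quantified by C18 HPLC.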

HSDAVFTDNYTRLRKQVAAKKYLQSIKNKRY-NH2 (C-terminus assumed) [BAY 55-9837]
insulin secretion compared to the model group (MIN-6 cells): significantly enhance insulin secretion
first-order fitted release equation y = a × (1 – exp(−b × x)): a [1]: 53.92
time after injection at which it could not be detected in plasma [2]: 110 min
